Test system: not listed separately
Experiment: (§1) Selectivity index, ratio of CC50 for human HeLa cells assessed as reduction in cell viability to EC50 for wild-type HIV1 NL4-3 infected in human TZM-bl cells infected with supernatants from virus-infected human MT2 cells treated with compound for 48 to 72 hrs assessed as reduction in viral replication after 2 days by bright Glo-luciferase reporter gene assay based BiCycle assay
Assay type: toxicity
Conditions: read-out: Ratio CC50/EC50
Procedure, shortened: (§2)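 Selectivity index is CC50 from the respective cytotoxicity assay (HeLa or PBMC) divided by EC50 from the two-round MT-2/TZM-bl NL4-3 assay.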

| SMILES | selectivity ratio |
| --- | --- |
| Cc1ccnc(-c2nc(O)c(O)c(C(=O)N[C@H](C)C3CCCCC3)n2)c1 | 13 |
| C[C@@H](NC(=O)c1nc(-c2ccccn2)nc(O)c1O)C1CCCCC1 | 5 |
| O=C(NCCC1CCCCC1)c1nc(-c2ccccn2)nc(O)c1O | 2 |

Test system: not listed separately
Experiment: Inhibition of HIV1 Nucleocapsid protein (11 to 55 residues) assessed as reduction in NC-induced cTAR DNA destabilization by measuring intrinsic fluorescence using Alexa488-5'-cTAR-3'-Dabcyl oligonucleotide as substrate at 20 degree C incubated for 15 mins by fluorescence assay
Set-up: species or system Human immunodeficiency virus 1
Conditions: read-out: IC50
Procedure, shortened: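 Fluorescence NC-inhibition assay following destabilisation of cTAR DNA, the complement of the HIV-1 transactivation response element, dual-labelled with Alexa488 dye and Dabcyl quencher. NC protein at 1 μM, so the lowest measurable IC50 is 0.5 μM.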

| SMILES | IC50 [µM] |
| --- | --- |
| Cc1ccnc(-c2nc(O)c(O)c(C(=O)N[C@H](C)C3CCCCC3)n2)c1 | 8 |
| C[C@@H](NC(=O)c1nc(-c2ccccn2)nc(O)c1O)C1CCCCC1 | 42 |
| O=C(NCCC1CCCCC1)c1nc(-c2ccccn2)nc(O)c1O | 38 |

Test system: not listed separately
Experiment: Cytotoxicity against phytohemagglutinin and interleukin-2-stimulated human PBMC cells assessed as reduction in cell viability measured after 7 days by MTS assay
Assay type: cell-based
Conditions: not given

| SMILES | CC50 at 168 h [µM] |
| --- | --- |
| Cc1ccnc(-c2nc(O)c(O)c(C(=O)N[C@H](C)C3CCCCC3)n2)c1 | 3.1 |
| C[C@@H](NC(=O)c1nc(-c2ccccn2)nc(O)c1O)C1CCCCC1 | 3 |
| O=C(NCCC1CCCCC1)c1nc(-c2ccccn2)nc(O)c1O | 11 |

Test system: not listed separately
Experiment: Selectivity index, ratio of CC50 for human PBMC cells stimulated with phytohemagglutinin and interleukin-2 assessed as reduction in cell viability measured after 7 days by MTS assay to EC50 for wild-type HIV1 NL4-3 infected in human TZM-bl cells infected with supernatants from virus-infected human MT2 cells treated with compound for 48 to 72 hrs assessed as reduction in viral replication after 2 days by bright Glo-luciferase reporter gene assay based BiCycle assay
Assay type: toxicity
Conditions: read-out: Ratio CC50/EC50
Procedure, shortened: as §2

| SMILES | selectivity ratio at 7 days |
| --- | --- |
| Cc1ccnc(-c2nc(O)c(O)c(C(=O)N[C@H](C)C3CCCCC3)n2)c1 | 16 |
| C[C@@H](NC(=O)c1nc(-c2ccccn2)nc(O)c1O)C1CCCCC1 | 4 |
| O=C(NCCC1CCCCC1)c1nc(-c2ccccn2)nc(O)c1O | 5 |

Test system: not listed separately
Experiment: Cytotoxicity against human HeLa cells assessed as reduction in cell viability
Assay type: cell-based
Conditions: not given

| SMILES | CC50 [µM] |
| --- | --- |
| Cc1ccnc(-c2nc(O)c(O)c(C(=O)N[C@H](C)C3CCCCC3)n2)c1 | 2.7 |
| C[C@@H](NC(=O)c1nc(-c2ccccn2)nc(O)c1O)C1CCCCC1 | 3.2 |
| O=C(NCCC1CCCCC1)c1nc(-c2ccccn2)nc(O)c1O | 4.2 |

Test system: Human immunodeficiency virus 1
Experiment: as §1, with “Antiviral activity against” for “Selectivity index, ratio of CC50 for human HeLa cells assessed as reduction in cell viability to EC50 for”
Assay type: functional, organism-based
Conditions: Human immunodeficiency virus 1, NL4-3, TZM
Procedure, shortened: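 Two-round cell assay over the full replication cycle: MT-2 T cells are infected with wild-type reference strain NL4-3 in the first round, and reporter TZM-bl cells are infected in the second round. Values are given as mean ± deviation.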

| SMILES | EC50 [µM] |
| --- | --- |
| Cc1ccnc(-c2nc(O)c(O)c(C(=O)N[C@H](C)C3CCCCC3)n2)c1 | 0.2 |
| C[C@@H](NC(=O)c1nc(-c2ccccn2)nc(O)c1O)C1CCCCC1 | 0.7 |
| O=C(NCCC1CCCCC1)c1nc(-c2ccccn2)nc(O)c1O | 2.3 |
